Tests used:
[1] = target: T1, Kappa-type opioid receptor (Cavia porcellus, UniProt P41144); assay: Displacement of [3H]U-69593 at opioid receptor kappa 1
[2] = target: T2, Delta-type opioid receptor (Mus musculus, UniProt P32300); assay: Displacement of [3H]DADLE at delta-opioid receptor
[3] = target: T3, Mu-type opioid receptor (Rattus norvegicus, UniProt P33535); assay: Displacement of [3H]DAMGO at mu-opioid receptor
[4] = target: T2, Delta-type opioid receptor; assay: Antagonist activity of compound on agonist stimulated [35S]GTP-gamma-S binding on delta-opioid receptor; type: functional
[5] = species: Mus musculus; assay: Percentage inhibition of contraction height in mouse vas deferens (MVD) at 100 nM; type: functional
Procedure, shortened: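 Agonist effect read in isolated mouse vas deferens preparation as percent inhibition of contraction height, at one test concentration.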

[6] = species: Cavia porcellus; assay: Percentage inhibition of contraction height in guinea pig ileum longitudinal muscle myenteric plexus (GPI/LMMP) 1 uM; type: functional
Procedure, shortened: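 Agonist effect read in isolated guinea pig ileum longitudinal muscle/myenteric plexus preparation as percent inhibition of contraction height, at one test concentration.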

[7] = target: T3, Mu-type opioid receptor; assay: Antagonist activity of compound on agonist stimulated [35S]GTP-gamma-S binding on mu-opioid receptor; type: functional
[8] = target: T1, Kappa-type opioid receptor; assay: Antagonist activity of compound on U50,488H stimulated [35S]GTP-gamma-S binding to opioid receptor kappa 1; type: functional
[9] = species: Mus musculus; assay: Antagonist activity of compound in mouse vas deferens tested with DPDPE; type: functional
Procedure, shortened: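 Isolated mouse vas deferens. Antagonism is measured against the δ agonist DPDPE and expressed as Ke (nM). Agonist activity is recorded separately as percent inhibition of contraction height at a single stated concentration.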

[10] = species: Cavia porcellus; assay: Antagonist activity of compound in GPI/LMMP tested with PL-017; type: functional
Procedure, shortened: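 Guinea pig ileum longitudinal muscle/myenteric plexus preparation. Antagonism is measured against the μ agonist PL-017 and expressed as Ke (nM). Agonist activity is recorded separately as percent inhibition of contraction height at a single stated concentration.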

[11] = target: T2, Delta-type opioid receptor; assay: Antagonist activity of compound on SNC 80 stimulated [35S]GTP-gamma-S binding to delta-opioid receptor; type: functional
[12] = target: T3, Mu-type opioid receptor; assay: Antagonist activity of compound on DAMGO stimulated [35S]GTP-gamma-S binding to mu-opioid receptor; type: functional
[13] = species: Mus musculus; assay: Percentage inhibition of contraction height in mouse vas deferens (MVD) at 1 uM; type: functional

T1 sequence (P41144 whole entry): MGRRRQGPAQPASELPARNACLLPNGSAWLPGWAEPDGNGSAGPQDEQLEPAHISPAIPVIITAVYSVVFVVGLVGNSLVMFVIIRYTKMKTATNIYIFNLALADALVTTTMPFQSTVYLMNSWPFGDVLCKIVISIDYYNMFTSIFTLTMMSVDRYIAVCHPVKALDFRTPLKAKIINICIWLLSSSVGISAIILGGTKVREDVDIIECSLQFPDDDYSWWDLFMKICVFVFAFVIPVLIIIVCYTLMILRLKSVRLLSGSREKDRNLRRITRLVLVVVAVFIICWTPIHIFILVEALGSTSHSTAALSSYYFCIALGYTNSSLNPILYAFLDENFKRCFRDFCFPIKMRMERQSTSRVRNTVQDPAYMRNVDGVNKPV
T3 sequence (P33535 whole entry): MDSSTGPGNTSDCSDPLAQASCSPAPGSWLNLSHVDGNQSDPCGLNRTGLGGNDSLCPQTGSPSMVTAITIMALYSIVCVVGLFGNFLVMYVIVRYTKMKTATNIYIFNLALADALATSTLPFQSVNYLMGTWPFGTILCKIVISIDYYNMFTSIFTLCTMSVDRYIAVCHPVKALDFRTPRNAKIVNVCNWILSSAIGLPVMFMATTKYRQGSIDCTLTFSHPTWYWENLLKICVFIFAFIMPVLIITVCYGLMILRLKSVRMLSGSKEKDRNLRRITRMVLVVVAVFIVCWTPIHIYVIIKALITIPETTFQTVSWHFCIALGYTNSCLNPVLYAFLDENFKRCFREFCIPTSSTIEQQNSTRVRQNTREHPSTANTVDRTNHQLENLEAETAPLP
T2 sequence (P32300 whole entry): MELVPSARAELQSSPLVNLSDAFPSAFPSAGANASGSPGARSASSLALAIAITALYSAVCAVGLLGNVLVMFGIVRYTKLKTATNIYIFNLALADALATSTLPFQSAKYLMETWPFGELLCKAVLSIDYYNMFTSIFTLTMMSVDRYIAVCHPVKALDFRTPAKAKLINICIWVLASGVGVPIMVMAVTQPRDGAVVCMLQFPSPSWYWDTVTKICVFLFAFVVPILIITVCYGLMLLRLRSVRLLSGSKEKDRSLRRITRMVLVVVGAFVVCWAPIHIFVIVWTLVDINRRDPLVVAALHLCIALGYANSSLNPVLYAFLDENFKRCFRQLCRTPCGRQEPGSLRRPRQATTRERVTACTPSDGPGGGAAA

## CC(C)CN1CC[C@]23c4c5ccc(O)c4O[C@H]2c2[nH]c4ccccc4c2C[C@@]3(O)[C@H]1C5
[1]
  Ki: 650 nM
[2]
  Ki: 3.8 nM
[3]
  Ki: 2600 nM

## CCCN1CC[C@]23c4c5ccc(O)c4O[C@H]2c2[nH]c4ccccc4c2C[C@@]3(O)[C@H]1C5
[1]
  Ki: 380 nM
[2]
  Ki: 2 nM

## CC(C)=CCN1CC[C@]23c4c5ccc(O)c4O[C@H]2c2[nH]c4ccccc4c2C[C@@]3(O)[C@H]1C5
[1]
  Ki: 3200 nM
[2]
  Ki: 25 nM
[3]
  Ki: 2800 nM

## CC(C)N1CC[C@]23c4c5ccc(O)c4O[C@H]2c2[nH]c4ccccc4c2C[C@@]3(O)[C@H]1C5
[1]
  Ki: 6200 nM
[2]
  Ki: 33 nM
[3]
  Ki: > 6600 nM

## CCCCCCN1CC[C@]23c4c5ccc(O)c4O[C@H]2c2[nH]c4ccccc4c2C[C@@]3(O)[C@H]1C5
[1]
  Ki: 3100 nM
[2]
  Ki: 26 nM
[3]
  Ki: 4600 nM

## CCCCN1CC[C@]23c4c5ccc(O)c4O[C@H]2c2[nH]c4ccccc4c2C[C@@]3(O)[C@H]1C5
[1]
  Ki: 900 nM
[2]
  Ki: 8.4 nM
[3]
  Ki: 1300 nM

## CCCCCN1CC[C@]23c4c5ccc(O)c4O[C@H]2c2[nH]c4ccccc4c2C[C@@]3(O)[C@H]1C5
[1]
  Ki: 2000 nM
[2]
  Ki: 16 nM
[3]
  Ki: 2800 nM

## C/C=C/CN1CC[C@]23c4c5ccc(O)c4O[C@H]2c2[nH]c4ccccc4c2C[C@@]3(O)[C@H]1C5
[4]
  Ki: 0.68 nM
[1]
  Ki: 960 nM
[5]
  inhibition at 0.1 µM: 12%
[6]
  Inhibition: 22%
[2]
  Ki: 7.4 nM
[7]
  Ki: 30 nM
[3]
  Ki: 1200 nM
[8]
  Ki: 118 nM
[9]
  Ke: 26 nM
[10]
  Ke: 5500 nM

## CC(C)CCN1CC[C@]23c4c5ccc(O)c4O[C@H]2c2[nH]c4ccccc4c2C[C@@]3(O)[C@H]1C5
[1]
  Ki: 670 nM
[2]
  Ki: 4.8 nM
[3]
  Ki: 1300 nM

## CCN1CC[C@]23c4c5ccc(O)c4O[C@H]2c2[nH]c4ccccc4c2C[C@@]3(O)[C@H]1C5
[1]
  Ki: 3000 nM
[5]
  inhibition at 0.1 µM: 9%
[6]
  Inhibition: 1.2%
[2]
  Ki: 5 nM
[3]
  Ki: 2500 nM
[11]
  Ki: 3.2 nM
[8]
  Ki: > 1000 nM
[9]
  Ke: 9.6 nM
[10]
  Ke: 96 nM
[12]
  Ki: 290 nM

## CCCCCCCN1CC[C@]23c4c5ccc(O)c4O[C@H]2c2[nH]c4ccccc4c2C[C@@]3(O)[C@H]1C5
[1]
  Ki: > 7000 nM
[2]
  Ki: 79 nM
[3]
  Ki: 4600 nM

## Cl.Oc1ccc2c3c1O[C@H]1c4[nH]c5ccccc5c4C[C@@]4(O)[C@@H](C2)N(CC2CC2)CC[C@]314 [NALTRINDOLE HYDROCHLORIDE]
[4]
  Ki: 0.03 nM
[1]
  Ki: 30 nM
[6]
  Inhibition: 18%
[2]
  Ki: 0.22 nM
[13]
  inhibition at 1 µM: 16%
[8]
  Ki: 4.7 nM
[9]
  Ke: 0.49 nM
[10]
  Ke: 43 nM

## CN1CC[C@]23c4c5ccc(O)c4O[C@H]2c2[nH]c4ccccc4c2C[C@@]3(O)[C@H]1C5 [OXYMORPHINDOLE]
[3]
  Ki: 66 nM

Source: ChEMBL document CHEMBL1134413, “Effect of N-alkyl and N-alkenyl substituents in noroxymorphindole, 17-substituted-6,7-dehydro-4,5alpha-epoxy-3,14-dihydroxy-6,7:2',3'-indolomorphinans, on opioid receptor affinity, selectivity, and efficacy” (J Med Chem, 2001)
